Reference: ChEMBL document CHEMBL3232764, “Influence of the adamantyl moiety on the activity of biphenylacrylohydroxamic acid-based HDAC inhibitors” (Eur J Med Chem, 2014)
Active and inactive are the calls of the source. No cut-off for these calls is given here.

How the values were obtained:
[1] = biological target: T1, Protein deacetylase HDAC6 (Homo sapiens) (UniProt Q9UBN7); assay: Inhibition of HDAC6 in human IGROV1 cells assessed as increase in tubulin acetylation at IC80 after 4 to 24 hrs by Western blot analysis; type: cell-based; conditions: IGROV-1
T1 sequence (whole entry): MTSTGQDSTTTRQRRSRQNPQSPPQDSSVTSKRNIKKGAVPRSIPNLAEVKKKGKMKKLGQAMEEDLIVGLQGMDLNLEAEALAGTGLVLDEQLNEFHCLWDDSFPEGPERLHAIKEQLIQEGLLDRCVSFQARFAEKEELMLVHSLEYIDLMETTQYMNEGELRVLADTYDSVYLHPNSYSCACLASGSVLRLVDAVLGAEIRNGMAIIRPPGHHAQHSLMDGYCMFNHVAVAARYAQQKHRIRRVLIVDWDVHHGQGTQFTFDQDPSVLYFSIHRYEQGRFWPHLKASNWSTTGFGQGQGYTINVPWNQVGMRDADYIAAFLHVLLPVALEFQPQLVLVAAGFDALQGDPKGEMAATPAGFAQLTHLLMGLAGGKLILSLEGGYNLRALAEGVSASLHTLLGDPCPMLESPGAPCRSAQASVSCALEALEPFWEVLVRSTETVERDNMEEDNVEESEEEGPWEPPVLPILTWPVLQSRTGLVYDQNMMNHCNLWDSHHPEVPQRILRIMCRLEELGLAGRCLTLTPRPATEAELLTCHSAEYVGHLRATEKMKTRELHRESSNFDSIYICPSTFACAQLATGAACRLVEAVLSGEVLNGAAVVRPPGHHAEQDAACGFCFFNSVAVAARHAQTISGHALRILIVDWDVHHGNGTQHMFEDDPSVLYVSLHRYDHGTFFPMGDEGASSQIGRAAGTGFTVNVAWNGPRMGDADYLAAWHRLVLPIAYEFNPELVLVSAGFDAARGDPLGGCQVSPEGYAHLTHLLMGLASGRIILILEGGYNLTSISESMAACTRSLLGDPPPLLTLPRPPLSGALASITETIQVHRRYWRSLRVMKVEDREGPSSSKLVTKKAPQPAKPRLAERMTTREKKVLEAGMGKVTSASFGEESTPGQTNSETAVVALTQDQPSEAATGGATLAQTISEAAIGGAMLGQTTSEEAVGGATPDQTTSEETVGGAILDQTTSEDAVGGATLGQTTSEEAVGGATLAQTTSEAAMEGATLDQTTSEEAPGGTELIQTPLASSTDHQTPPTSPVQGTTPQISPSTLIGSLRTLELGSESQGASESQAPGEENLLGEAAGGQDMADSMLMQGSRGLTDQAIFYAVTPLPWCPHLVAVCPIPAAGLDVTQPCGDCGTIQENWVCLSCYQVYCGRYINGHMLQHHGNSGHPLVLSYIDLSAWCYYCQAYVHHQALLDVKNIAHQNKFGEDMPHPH
Outline: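 Cells treated with various concentrations of HDAC inhibitors, collected, lysed and analysed by Western blotting.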

[2] = biological target: T2, Polyamine deacetylase HDAC10 (Homo sapiens, UniProt Q969S8); assay: Inhibition of human HDAC10 using fluorogenic tetrapeptide RHKKAc as substrate
T2 sequence (Q969S8 whole entry): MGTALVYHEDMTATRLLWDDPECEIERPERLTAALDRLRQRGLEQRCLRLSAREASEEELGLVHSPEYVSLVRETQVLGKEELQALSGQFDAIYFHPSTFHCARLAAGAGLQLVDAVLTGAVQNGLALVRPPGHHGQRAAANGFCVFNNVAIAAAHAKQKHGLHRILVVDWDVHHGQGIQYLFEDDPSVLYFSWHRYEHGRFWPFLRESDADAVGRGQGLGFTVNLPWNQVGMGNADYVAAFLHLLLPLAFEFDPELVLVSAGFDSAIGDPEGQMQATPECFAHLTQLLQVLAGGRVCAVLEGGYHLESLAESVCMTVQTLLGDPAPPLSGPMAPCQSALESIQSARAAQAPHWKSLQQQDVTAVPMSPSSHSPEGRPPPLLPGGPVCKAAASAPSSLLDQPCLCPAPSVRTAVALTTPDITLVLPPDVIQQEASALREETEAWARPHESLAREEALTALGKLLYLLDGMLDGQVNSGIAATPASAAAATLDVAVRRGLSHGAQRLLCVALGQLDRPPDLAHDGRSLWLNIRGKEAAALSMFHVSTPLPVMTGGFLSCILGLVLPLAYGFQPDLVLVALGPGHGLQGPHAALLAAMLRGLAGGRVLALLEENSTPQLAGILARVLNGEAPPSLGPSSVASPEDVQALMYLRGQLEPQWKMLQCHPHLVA

IGROV-1 [3] = assay: Cell cycle arrest in human IGROV1 cells assessed as accumulation at G1 phase at IC80 after 24 hrs by propidium iodide staining-based flow cytometry (reference value: 49.98%); type: functional
Outline: (§1)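 Cell-cycle distribution in IGROV-1 cells read by flow cytometry of propidium iodide–stained cells.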

IGROV-1 [4] = assay: Cell cycle arrest in human IGROV1 cells assessed as accumulation at S phase at IC80 after 24 hrs by propidium iodide staining-based flow cytometry (reference value: 36.81%); type: functional; outline: as §1
[5] = Antiproliferative activity against p53 defective cis-platinum-resistant human IGROV1/Pt1 cells assessed as growth inhibition after 72 hrs; type: functional, cell-based; conditions: IGROV-1/Pt1, 72 h
Outline: (§2)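 Log-phase cells seeded in duplicate in 6-well plates; drug added 24 h after seeding. Cells harvested 72 h after drug exposure and counted with a cell counter. IC50 = drug concentration giving 50% reduction in cell number versus untreated control.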

IGROV-1 [6] = assay: Antiproliferative activity against human IGROV1 cells assessed as growth inhibition after 72 hrs; type: functional, cell-based; conditions: IGROV-1, 72 h; outline: as §2
[7] = Cell cycle arrest in human IGROV1 cells assessed as accumulation at G2/M phase at IC80 after 24 hrs by propidium iodide staining-based flow cytometry (reference value: 13.21%); type: functional; conditions: IGROV-1; outline: as §1
cells = type: functional, cell-based; conditions: Homo sapiens, NCI-H460, 72 h
Histone deacetylase 2 = Histone deacetylase 2 (Homo sapiens, UniProt Q92769); type: cell-based, HeLa
Sequence of Histone deacetylase 2 (Q92769 whole entry): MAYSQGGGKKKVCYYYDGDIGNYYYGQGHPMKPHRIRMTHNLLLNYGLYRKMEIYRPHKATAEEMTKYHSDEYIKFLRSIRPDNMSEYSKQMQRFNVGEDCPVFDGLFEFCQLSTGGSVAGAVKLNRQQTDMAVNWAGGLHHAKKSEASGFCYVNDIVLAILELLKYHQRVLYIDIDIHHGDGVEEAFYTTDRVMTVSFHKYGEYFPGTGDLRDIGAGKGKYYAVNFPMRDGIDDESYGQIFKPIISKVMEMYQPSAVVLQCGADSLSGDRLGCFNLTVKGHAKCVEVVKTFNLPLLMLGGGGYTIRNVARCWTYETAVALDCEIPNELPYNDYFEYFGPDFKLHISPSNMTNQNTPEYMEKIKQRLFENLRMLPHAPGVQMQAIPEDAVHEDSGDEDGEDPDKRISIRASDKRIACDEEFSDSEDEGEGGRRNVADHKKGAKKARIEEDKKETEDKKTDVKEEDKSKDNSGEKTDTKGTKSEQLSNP

Activity [1]	IC50 [2]	IC50 (cells)	IC50 (Histone deacetylase 2)	SMILES	Activity (IGROV-1 [3])	Activity (IGROV-1 [4])	IC50 [5]	IC50 (IGROV-1 [6])	Activity [7]
inactive	> 100000 nM	1400 nM	> 10000 nM	COc1ccc(-c2ccc(/C=C/C=C/C(=O)NO)cc2)cc1C12CC3CC(CC(C3)C1)C2	70.35%	22.18%	2030 nM	1300 nM	7.46%
–	> 100000 nM	–	–	COc1ccc(-c2ccc(/C=C/C=C/C(=O)NO)cc2)cc1	–	–	–	–	–
